According to ChEMBL document CHEMBL1671867, “Novel polymyxin derivatives carrying only three positive charges are effective antibacterial agents” (Antimicrob Agents Chemother, 2008):
≈ marks a conversion by molar mass, not a printed value.

Assays:
Type in all cases: functional
Escherichia coli [1] = assay: Antibacterial activity against Escherichia coli ATCC […] by Etest method in presence of 4 ug/ml NAB7064
Escherichia coli [2] = assay: Antibacterial activity against Escherichia coli IH3080 by Etest method
Procedure, shortened: (§1)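 E-strip MIC on Mueller-Hinton agar without added peptide; inoculum per manufacturer, matching CLSI M2-A9.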

Enterobacter cloacae [3] = assay: Antibacterial activity against Enterobacter cloacae ATCC 23355 […] by Etest method in presence of 2 ug/ml NAB7062
Escherichia coli [4] = assay: Ratio of the MIC for Escherichia coli ATCC 25992 in the absence of NAB7061 to MIC for Escherichia coli ATCC 25992 in the presence of 4 ug/ml of NAB7061
Escherichia coli [5] = assay: Ratio of the MIC for Escherichia coli IH3080 in the absence of NAB7061 to MIC for Escherichia coli IH3080 in the presence of 4 ug/ml of NAB7061
Enterobacter cloacae [6] = assay: Antibacterial activity against Enterobacter cloacae ATCC 23355 by Etest method; procedure, shortened: as §1
Escherichia coli [7] = assay: Antibacterial activity against Escherichia coli IH3080 by Etest method in presence of NAB7061
Escherichia coli [8] = assay: Antibacterial activity against Escherichia coli IH3080 by Etest method in presence of 4 ug/ml NAB7064
Klebsiella pneumoniae [9] = assay: Antibacterial activity against Klebsiella pneumoniae ATCC 13883 by Etest method in presence of 2 ug/ml NAB7061
Procedure, shortened: (§2)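 MICs of the antibiotic taken from E-strips on Mueller-Hinton agar, run both with and without peptide. […] Inoculum was prepared per the strip manufacturer, matching CLSI M2-A9.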

Klebsiella pneumoniae [10] = assay: Antibacterial activity against Klebsiella pneumoniae ATCC 13883 by Etest method in presence of 4 ug/ml NAB7061; procedure, shortened: as §2
Escherichia coli [11] = assay: Antibacterial activity against Escherichia coli ATCC […] by Etest method; procedure, shortened: as §1
Escherichia coli [12] = assay: Antibacterial activity against Escherichia coli ATCC […] by Etest method in presence of 1 ug/ml NAB7061
Klebsiella pneumoniae [13] = assay: Ratio of the MIC for Klebsiella pneumoniae ATCC 13883 in the absence of NAB7061 to MIC for Klebsiella pneumoniae ATCC 13883 in the presence of 4 ug/ml of NAB7061
Enterobacter cloacae [14] = assay: Antibacterial activity against Enterobacter cloacae ATCC 23355 […] by Etest method in presence of NAB7061
Enterobacter cloacae [15] = assay: Ratio of the MIC for Enterobacter cloacae ATCC 23355 in the absence of NAB7061 to MIC for Enterobacter cloacae ATCC 23355 […] in the presence of 4 ug/ml of NAB7061
Klebsiella pneumoniae [16] = assay: Antibacterial activity against Klebsiella pneumoniae ATCC 13883 by Etest method in presence of NAB7061; procedure, shortened: as §2
Enterobacter cloacae [17] = assay: Antibacterial activity against Enterobacter cloacae ATCC 23355 […] by Etest method in presence of 1 ug/ml NAB7061
Klebsiella pneumoniae [18] = assay: Antibacterial activity against Klebsiella pneumoniae ATCC 13883 by Etest method in presence of 1 ug/ml NAB7061; procedure, shortened: as §2
Escherichia coli [19] = assay: Antibacterial activity against Escherichia coli IH3080 by Etest method in presence of 2 ug/ml NAB7062
Escherichia coli [20] = assay: Antibacterial activity against Escherichia coli ATCC […] by Etest method in presence of 2 ug/ml NAB7062
Enterobacter cloacae [21] = assay: Antibacterial activity against Enterobacter cloacae ATCC 23355 […] by Etest method in presence of 4 ug/ml NAB7064
Escherichia coli [22] = assay: Antibacterial activity against Escherichia coli IH3080 by Etest method in presence of 1 ug/ml NAB7061
Escherichia coli [23] = assay: Antibacterial activity against Escherichia coli ATCC […] by Etest method in presence of NAB7061
Klebsiella pneumoniae [24] = assay: Antibacterial activity against Klebsiella pneumoniae ATCC 13883 by Etest method; procedure, shortened: as §2
Acinetobacter baumannii [25] = assay: (§3) Antibacterial activity against Acinetobacter baumannii ATCC 19606 by Etest method in presence of […] NAB739
Acinetobacter baumannii [26] = assay: Antibacterial activity against Acinetobacter baumannii ATCC 19606 by Etest method in presence of 1 ug/ml NAB739
Acinetobacter baumannii [27] = assay: Antibacterial activity against Acinetobacter baumannii ATCC 19606 by Etest method in presence of NAB739
Acinetobacter baumannii [28] = assay: Antibacterial activity against Acinetobacter baumannii ATCC 19606 by Etest method
Acinetobacter baumannii [29] = assay: as §3; remark: listed apart in the source
Pseudomonas aeruginosa [30] = assay: Antibacterial activity against Pseudomonas aeruginosa ATCC 27853by Etest method in presence of 2 ug/ml NAB739
Acinetobacter baumannii [31] = assay: (§4) Antibacterial activity against Acinetobacter baumannii F264 by Etest method in presence of […] NAB739
Acinetobacter baumannii [32] = assay: Antibacterial activity against Acinetobacter baumannii F264 by Etest method in presence of NAB739
Pseudomonas aeruginosa [33] = assay: Antibacterial activity against Pseudomonas aeruginosa ATCC 27853by Etest method in presence of 1 ug/ml NAB739; procedure, shortened: as §2
Acinetobacter baumannii [34] = assay: as §4; remark: listed apart in the source
Acinetobacter baumannii [35] = assay: Antibacterial activity against Acinetobacter baumannii F264 by Etest method in presence of 1 ug/ml NAB739
Acinetobacter baumannii [36] = assay: Antibacterial activity against Acinetobacter baumannii F264 by Etest method in presence of 0.5 ug/ml NAB739
Pseudomonas aeruginosa [37] = assay: Antibacterial activity against Pseudomonas aeruginosa ATCC 27853by Etest method; procedure, shortened: as §2
Pseudomonas aeruginosa [38] = assay: (§5) Antibacterial activity against Pseudomonas aeruginosa ATCC 27853by Etest method in presence of […] NAB739
Pseudomonas aeruginosa [39] = assay: Antibacterial activity against Pseudomonas aeruginosa ATCC 27853by Etest method in presence of 0.5 ug/ml NAB739; procedure, shortened: as §2
Acinetobacter baumannii [40] = assay: Antibacterial activity against Acinetobacter baumannii ATCC 19606 by Etest method in presence of 0.5 ug/ml NAB739
Acinetobacter baumannii [41] = assay: Antibacterial activity against Acinetobacter baumannii F264 by Etest method; procedure, shortened: as §1
Pseudomonas aeruginosa [42] = assay: as §5; remark: listed apart in the source

Work on `CC[C@H]1OC(=O)[C@H](C)[C@@H](O[C@H]2C[C@@](C)(OC)[C@@H](O)[C@H](C)O2)[C@H](C)[C@@H](O[C@@H]2O[C@H](C)C[C@H](N(C)C)[C@H]2O)[C@](C)(O)C[C@@H](C)CN(C)[C@H](C)[C@@H](O)[C@]1(C)O` [AZITHROMYCIN] yielded an MIC (Escherichia coli [1]) of 0.094 µg/mL, an MIC (Escherichia coli [2]) of 2 µg/mL (≈ 2.67 µM) and an MIC (Enterobacter cloacae [3]) of 1.5 µg/mL. The Ratio (Escherichia coli [4]) was 24, the Ratio (Escherichia coli [5]) was 31 and the MIC (Enterobacter cloacae [6]) was 6 µg/mL (≈ 8.01 µM). It also gave an MIC (Escherichia coli [7]) of 0.173 µg/mL, an MIC (Escherichia coli [8]) of 0.064 µg/mL and an MIC (Klebsiella pneumoniae [9]) of 0.19 µg/mL. It also gave an MIC (Klebsiella pneumoniae [10]) of 0.047 µg/mL, an MIC (Escherichia coli [11]) of 3 µg/mL (≈ 4.01 µM) and an MIC (Escherichia coli [12]) of 0.5 µg/mL. For the same compound, the Ratio (Klebsiella pneumoniae [13]) was 31, the MIC (Enterobacter cloacae [14]) was 0.438 µg/mL and the Ratio (Enterobacter cloacae [15]) was 32. For the same compound, the MIC (Klebsiella pneumoniae [16]) was ≤ 0.126 µg/mL, the MIC (Enterobacter cloacae [17]) was 4 µg/mL and the MIC (Klebsiella pneumoniae [18]) was 0.19 µg/mL. The MIC (Escherichia coli [19]) was 0.19 µg/mL, the MIC (Escherichia coli [20]) was 0.19 µg/mL and the MIC (Enterobacter cloacae [21]) was 0.19 µg/mL. The MIC (Escherichia coli [22]) was 0.75 µg/mL, the “fractional inhibitory concentration index (FICI)” value (Escherichia coli [23]) was 0.157 and the MIC (Klebsiella pneumoniae [24]) was 2 µg/mL (≈ 2.67 µM).

In the case of `CC[C@H]1OC(=O)[C@H](C)[C@@H](O[C@H]2C[C@@](C)(OC)[C@@H](O)[C@H](C)O2)[C@H](C)[C@@H](O[C@@H]2O[C@H](C)C[C@H](N(C)C)[C@H]2O)[C@](C)(O)C[C@@H](C)C(=O)[C@H](C)[C@@H](O)[C@]1(C)O` [ERYTHROMYCIN], the MIC (Escherichia coli [1]) is reported as 0.75 µg/mL, the MIC (Escherichia coli [2]) is reported as 16 µg/mL (≈ 21.8 µM) and the MIC (Enterobacter cloacae [3]) is reported as 8 µg/mL. It also gave a Ratio (Escherichia coli [4]) of 32, a Ratio (Escherichia coli [5]) of 32 and an MIC (Enterobacter cloacae [6]) of 64 µg/mL (≈ 87.2 µM). The MIC (Escherichia coli [7]) was 0.25 µg/mL, the MIC (Escherichia coli [8]) was 0.38 µg/mL and the MIC (Klebsiella pneumoniae [9]) was 2 µg/mL. For the same compound, the MIC (Klebsiella pneumoniae [10]) was 0.5 µg/mL, the MIC (Escherichia coli [11]) was 32 µg/mL (≈ 43.6 µM) and the MIC (Escherichia coli [12]) was 6 µg/mL. It also gave a Ratio (Klebsiella pneumoniae [13]) of 24, an MIC (Enterobacter cloacae [14]) of 0.375 µg/mL and a Ratio (Enterobacter cloacae [15]) of 21. The MIC (Klebsiella pneumoniae [16]) was ≤ 0.143 µg/mL, the MIC (Enterobacter cloacae [17]) was 48 µg/mL and the MIC (Klebsiella pneumoniae [18]) was 4 µg/mL. The MIC (Escherichia coli [19]) was 2 µg/mL, the MIC (Escherichia coli [20]) was 2 µg/mL and the MIC (Enterobacter cloacae [21]) was 1.5 µg/mL. For the same compound, the MIC (Escherichia coli [22]) was 4 µg/mL, the “fractional inhibitory concentration index (FICI)” value (Escherichia coli [23]) was 0.188 and the MIC (Klebsiella pneumoniae [24]) was 24 µg/mL (≈ 32.7 µM).

In the case of `CC(=O)O[C@H]1C[C@@]2(C)[C@@H](C[C@@H](O)[C@H]3[C@@]4(C)CC[C@@H](O)[C@@H](C)[C@@H]4CC[C@@]32C)/C1=C(\CCC=C(C)C)C(=O)O` [FUSIDIC ACID], the MIC (Acinetobacter baumannii [25]) is reported as 32 µg/mL, the MIC (Acinetobacter baumannii [26]) is reported as 1 µg/mL and the “fractional inhibitory concentration index (FICI)” value (Acinetobacter baumannii [27]) is reported as “<=0.172”. For the same compound, the MIC (Acinetobacter baumannii [28]) was > 256 µg/mL, the MIC (Acinetobacter baumannii [29]) was 12 µg/mL and the MIC (Pseudomonas aeruginosa [30]) was 192 µg/mL. For the same compound, the MIC (Acinetobacter baumannii [31]) was 32 µg/mL, the “fractional inhibitory concentration index (FICI)” value (Acinetobacter baumannii [32]) was “<=0.172” and the MIC (Pseudomonas aeruginosa [33]) was > 256 µg/mL. The MIC (Acinetobacter baumannii [34]) was 12 µg/mL, the MIC (Acinetobacter baumannii [35]) was 1 µg/mL and the MIC (Acinetobacter baumannii [36]) was 3 µg/mL. For the same compound, the MIC (Pseudomonas aeruginosa [37]) was > 256 µg/mL, the MIC (Pseudomonas aeruginosa [38]) was > 256 µg/mL and the MIC (Pseudomonas aeruginosa [39]) was > 256 µg/mL. For the same compound, the MIC (Acinetobacter baumannii [40]) was 4 µg/mL, the MIC (Acinetobacter baumannii [41]) was > 256 µg/mL and the MIC (Pseudomonas aeruginosa [42]) was > 256 µg/mL.
